The target in test [1] is calcineurin (CN) (UniProt Q08209). The test can be described thus: Calcineurin-AKAP79 competitive binding assay. The arrangement: species or system human. The conditions noted are these: for Ki: read-out: estimated Ki, competition with fluorescent PVIVIT peptide for binding to CN, GST-AKAP79(333–348) fusion proteins (14mer), representative of three experiments.
In the next test the target is CN. Particulars: cited from earlier work; for Kd: read-out: Kd for CN, natural recognition sites.
The test system of test [2] is NFAT3 (NFATc4) nuclear translocation in hippocampal neurons. The test can be described thus: NFAT translocation assay after KCl depolarization. The test is classed as cell-based, rat. Particulars: full-length AKAP79 expressed after AKAP150 RNAi; 3-min 90 mM KCl.
For test [3], the system named is CN-YFP / AKAP79-YFP mobility in rat hippocampal neuron dendritic spines. The test can be described thus: FRAP microscopy in single dendritic spines. The test is classed as cell-based. Particulars: wildtype AKAP79-YFP in dendritic spines, single exponential fit.
For test [4], the target named is calcineurin (CN) (UniProt Q08209). The test is classed as binding, human. The conditions noted are these: 36 °C. The gist of the method: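 ATTO 425-labeled AKAP79(333–408) donor (100 nM) was complexed with tetramethylrhodamine-labeled CN acceptor. The preformed complex was mixed in a stopped-flow instrument with 100 µM (final) unlabeled PVIVIT to block rebinding, at room temperature or 36 °C. Dissociation was followed as the fall in FRET signal, fitted as a single exponential; half-time was taken from the rate (n = 4).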

In general, Ki refers to a measure of affinity in units of concentration, obtained from inhibition or displacement. For orientation: Kd means the equilibrium constant for the complex coming apart.

calcineurin (CN), sequence (Q08209 1-381): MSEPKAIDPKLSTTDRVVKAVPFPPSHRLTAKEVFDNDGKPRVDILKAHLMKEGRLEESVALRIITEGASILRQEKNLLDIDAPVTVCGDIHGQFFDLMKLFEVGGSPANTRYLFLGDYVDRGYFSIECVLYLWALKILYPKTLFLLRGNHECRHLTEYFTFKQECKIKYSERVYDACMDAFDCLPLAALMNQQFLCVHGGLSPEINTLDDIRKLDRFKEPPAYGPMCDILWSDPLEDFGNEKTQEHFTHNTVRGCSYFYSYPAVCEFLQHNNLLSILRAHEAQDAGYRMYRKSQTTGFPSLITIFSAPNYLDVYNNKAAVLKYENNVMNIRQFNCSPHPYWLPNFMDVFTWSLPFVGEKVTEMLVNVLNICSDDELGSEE
calcineurin (CN), sequence (P63098 16-170 partner): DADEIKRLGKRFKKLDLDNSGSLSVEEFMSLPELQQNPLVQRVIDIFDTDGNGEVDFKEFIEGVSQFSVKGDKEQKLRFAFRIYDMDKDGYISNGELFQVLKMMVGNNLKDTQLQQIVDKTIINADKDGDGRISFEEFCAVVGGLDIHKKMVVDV

As to PAAIIIT, the Ki at calcineurin (CN) [1] was 47 µM.

As for PSIQIT, the Kd at CN is approximately 25 µM.

For the substance PRIEIA, in the test on CN, the “shift in Kd caused by PRIEIT>PRIEIA substitution in NFAT1” value is reported as 10 fold.

As to PVIAVN, at CN, the Kd is 250 µM.

In the case of PPAIIIA, the “rescue of NFAT nuclear translocation” value in test [2] is on record as “as efficiently as wildtype AKAP79”.

With PRIEIT, the Kd on CN is approximately 25 µM.

Consider PSIRIT, for which the Kd at CN was approximately 25 µM.

On to PQIIIS, for which the Kd on CN is 5 µM.

Turning to “wildtype AKAP79: full-length RNAi-resistant human AKAP79 (YFP- or CFP-tagged) expressed in rat hippocampal neurons”, the “mobile fraction of AKAP79-YFP (maximal percent recovery)” value in test [3] stood at 61.8 ± 0.6%. For the same substance, the “rescue of NFAT nuclear translocation” value in test [2] was “rescued NFAT nuclear translocation”.

Turning to PPAIIIT, the half-time of dissociation at calcineurin (CN) [4] (corresponding to mean dissociation rate) was ~ 163 ms. In addition, at calcineurin (CN) [4] (preformed complex mixed with excess unlabelled PVIVIT, mean of n = 4), the mean dissociation rate turned out to be 4.24 s⁻¹. Further, the “fold stronger binding to CN than wildtype AKAP79” value at calcineurin (CN) [1] (GST fusion proteins displacing labeled PVIVIT) is on record as ~ 4 fold. Moreover, in test [2], the “rescue of NFAT nuclear translocation” value is listed as “completely unable to rescue signaling”.

Take PIAIIIA: the “rescue of NFAT nuclear translocation” value in test [2] is given as “somewhat less efficiently”.

In the case of AIAIIIT, the Ki on calcineurin (CN) [1] was 3.7 µM.

The values are drawn from publication PMC3294036 (Nature structural & molecular biology, 2012).
